Data set [1] has as its target T1, Human immunodeficiency virus type 1 integrase (Human immunodeficiency virus 1, UniProt Q7ZJM1). Nature of the data set: Inhibition of HIV1 integrase using 3'-biotin-labelled and 5'-digoxigenin-labelled oligonucleotide substrate incubated for 1 hr by ELISA. The essentials: (§1)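 ELISA with a 3'-biotin oligo and a 5'-digoxigenin partner oligo. Overall assay uses the full complementary oligo; strand transfer uses a precleaved oligo lacking the 3'-GT. Integrase at 160 nM final, annealed oligos 7 nM, in 10 mM MgCl2, 5 mM DTT, 20 mM HEPES pH 7.5, 0.5% PEG, 15% DMSO. Run 1 h at 37 °C, products denatured with NaOH, detected on avidin plates.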
On the technique in general: ELISA stands for enzyme-linked immunosorbent assay.

Data set [2] addresses T1, Human immunodeficiency virus type 1 integrase. Description: Inhibition of HIV1 integrase strand transfer activity using 5'[digoxigenin]-GACCCTTTTAGTCAGTGTGGAAAATCTCTAGCA-3' as substrate incubated for 1 hr by ELISA. Put shortly: as §1
Data set [3] is described as follows: Cytotoxicity against human MT4 cells assessed as reduction in cell viability by MTT assay. The format is cell-based. The essentials:
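MT-4 cell viability was measured by MTT reduction, run in parallel with the antiviral assay using 5-fold serial compound dilutions. CC50 is the concentration reducing viability by 50%.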

Data set [4] deals with Human immunodeficiency virus 1. Nature of the data set: Antiviral activity against HIV1 3B infected in human MT4 cells assessed as reduction in virus-induced cytopathic effect by MTT assay. The following applies: Human immunodeficiency virus 1, 3B. The format is functional, organism-based. Put shortly: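 MT-4 cells infected with 100-300 CCID50 of HIV-1 IIIB, in the presence of 5-fold serial dilutions of compound. Cytopathic effect read by MTT reduction to formazan, measured spectrophotometrically. EC50 is the concentration giving 50% protection against virus-induced CPE.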
Background: Cytopathic effects are the visible damage that an infection or toxin causes in cultured cells.

The nature of data set [5]: Therapeutic index, ratio of CC50 for human MT4 cells to EC50 for HIV1 3B infected in human MT4 cells. Type of data set: cell-based. The following applies: read-out: Ratio CC50/EC50. The essentials:
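Ratio of CC50 to EC50. Both were determined in parallel by MTT in MT-4 cells, with the EC50 measured against HIV-1 IIIB cytopathic effect.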

Data set [6] has as its system Human immunodeficiency virus 1. Nature of the data set: Antiviral activity against HIV1 3B infected in human MT4 cells at 50 to 100 times antiviral EC50 added 1 to 25 hrs post infection assessed as time required for loss of inhibition of viral replication measured at 30 hrs post infection by p24 ELISA method. Type of data set: functional.
Data set [7] has as its system Human immunodeficiency virus 1. Description: Selectivity ratio of EC50 for raltegravir resistant HIV1 harboring integrase G140S/Q148H double mutant infected in human MT4 cells to EC50 for wild type HIV1 3B infected in human MT4 cells. Type of data set: functional. Put shortly:
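MT-4 cells were infected with 100–300 CCID₅₀ of virus stock (titrated in MT-4 cells) in the presence of 5-fold serial drug dilutions. EC₅₀ is the concentration giving 50% protection against virus-induced cytopathic effect, read by MTT reduction (MT-4/MTT assay). The value is the fold-change in EC₅₀ for each mutant strain relative to the wild-type HIV-1 strain.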

A short description of data set [8]: Inhibition of recombinant HIV1 reverse transcriptase RNase H activity using calf thymus ssDNA-[3H]-RNA as template/primer incubated for 10 mins. Also noted: species or system Human immunodeficiency virus 1. The essentials:
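Recombinant HIV-1 RT (4.5 pmol) preincubated with compound 10 min at 37 °C. Then reacted 10 min at 37 °C with [3H]-RNA/calf thymus DNA hybrid (20,000 cpm) in 50 mM Tris-HCl pH 8.0, 10 mM DTT, 6 mM MgCl2, 80 mM KCl. Stopped with cold TCA/pyrophosphate; released radioactivity taken by subtraction from undigested control.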

Molecules are shown by their SMILES.

T1 sequence (Q7ZJM1 whole entry): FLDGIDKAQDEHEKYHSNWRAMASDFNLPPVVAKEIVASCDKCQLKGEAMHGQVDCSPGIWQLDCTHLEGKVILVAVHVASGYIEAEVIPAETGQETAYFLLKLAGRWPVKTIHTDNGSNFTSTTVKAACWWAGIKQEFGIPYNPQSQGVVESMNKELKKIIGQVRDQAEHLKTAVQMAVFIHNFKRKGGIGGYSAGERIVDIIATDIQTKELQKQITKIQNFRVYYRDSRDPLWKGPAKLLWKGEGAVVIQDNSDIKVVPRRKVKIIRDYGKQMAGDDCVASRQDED

For orientation: IC50 means the concentration that gives 50% inhibition. In general, CC50 refers to the concentration that lowers cell viability or growth by half. For orientation: EC50 means the midpoint of the concentration-response curve. Take `CCCCN(C)C(=O)C1C(=O)N(O)C(=O)c2ccccc21` (stereo unspecified): the IC50 in data set [1] amounted to 8.66 µM; in data set [2], 8.7 µM. In addition, the CC50 in data set [3] was found to be 63.8 µM. Moreover, the EC50 in data set [4] was over 63.8 µM.
Regarding `CCCCCCCCNC(=O)C1C(=O)N(O)C(=O)c2ccccc21` (stereo unspecified), the IC50 in data set [1] was 9.05 µM; in data set [2], 9.13 µM. Besides, the CC50 in data set [3] stood at 98.5 µM. The EC50 in data set [4] came to 28 µM. Moreover, the selectivity ratio in data set [5] turned out to be 3.5.
On to `Cc1cn([C@H]2C[C@H](N=[N+]=[N-])[C@@H](CO)O2)c(=O)[nH]c1=O` [ZIDOVUDINE], for which, in data set [6], the Time is 4 h.
For `CC(C)c1nc(CN(C)C(=O)N[C@H](C(=O)N[C@@H](Cc2ccccc2)C[C@H](O)[C@H](Cc2ccccc2)NC(=O)OCc2cncs2)C(C)C)cs1` [RITONAVIR], the Time in data set [6] is 25 h.
In the case of `CCN(CC)C(=O)C1C(=O)N(O)C(=O)c2ccccc21` (stereo unspecified), the IC50 in data set [1] is 123 µM; in data set [2] it was 206 µM. Moreover, the CC50 in data set [3] was 28 µM. In data set [4], the EC50 was over 28 µM.
As for `C[C@@H]1CCO[C@H]2Cn3cc(C(=O)NCc4ccc(F)cc4F)c(=O)c(O)c3C(=O)N12` [DOLUTEGRAVIR], the “Ratio EC50” value in data set [7] came to 5.
`CC(C)(C)NC(=O)C1C(=O)N(O)C(=O)c2ccccc21` (stereo unspecified): the IC50 was determined as 4.45 µM in data set [1] and 4.46 µM in data set [2]. For the same compound, the CC50 in data set [3] is 142 µM. The EC50 in data set [4] is over 142 µM.
`CCCCCCCNC(=O)C1C(=O)N(O)C(=O)c2ccccc21` (stereo unspecified): the 50% inhibitory concentration (IC50) in data set [1] came out at 0.86 µM; in data set [2], 1.05 µM; in data set [8], 23.2 µM. In addition, in data set [3], the CC50 came to 110 µM. Further, in data set [4], the EC50 was found to be 32.5 µM. Further, in data set [5], the selectivity ratio was 3.4.
As to `CCCCCNC(=O)C1C(=O)N(O)C(=O)c2ccccc21` (stereo unspecified), the IC50 is 0.65 µM in data set [1] and 0.53 µM in data set [2]. The CC50 in data set [3] came out at 130 µM. Also, in data set [4], the EC50 was found to be 10.7 µM. The selectivity ratio in data set [5] came to 12.1.
The like results for `CC(C)NC(=O)C1C(=O)N(O)C(=O)c2ccccc21` (stereo unspecified) were, in that order, 4.43 µM, 5.05 µM, 162 µM, 30.2 µM and 5.4.
The like results for `O=C(NC1CC1)C1C(=O)N(O)C(=O)c2ccccc21` (stereo unspecified) were, in that order, 2.13 µM, 4 µM, over 250 µM, 42.7 µM and over 6.
Take `CCCCNC(=O)C1C(=O)N(O)C(=O)c2ccccc21` (stereo unspecified): the figures for the IC50 in data set [1], in data set [2] and in data set [8] were 0.66 µM, 0.48 µM and 15.1 µM, respectively. Moreover, the CC50 in data set [3] stood at 128 µM. Further, the EC50 in data set [4] was determined as 9.2 µM. Moreover, the selectivity ratio in data set [5] is 14.
Take `O=C(NC1CCCC1)C1C(=O)N(O)C(=O)c2ccccc21` (stereo unspecified): the IC50 in data set [1] is 1.36 µM; in data set [2], 3.63 µM. In data set [3], the CC50 was over 250 µM. In addition, the EC50 in data set [4] stood at 61.9 µM. The selectivity ratio in data set [5] is over 4.
As to `CCCCCCCCCNC(=O)C1C(=O)N(O)C(=O)c2ccccc21` (stereo unspecified), the IC50 turned out to be 6.65 µM in data set [1] and 6.67 µM in data set [2]. Further, in data set [3], the CC50 was determined as 88.5 µM. Further, the EC50 in data set [4] amounted to 29 µM. The selectivity ratio in data set [5] amounted to 3.
The like results for `CCCNC(=O)C1C(=O)N(O)C(=O)c2ccccc21` (stereo unspecified) were, in that order, 1.82 µM, 1.99 µM, 131 µM, 28 µM and 4.7.
Consider `O=C(NC1CCCCC1)C1C(=O)N(O)C(=O)c2ccccc21` (stereo unspecified), for which the values for the IC50 in data set [1] and in data set [2] were 0.7 µM and 3.36 µM, respectively. Besides, the CC50 in data set [3] is over 250 µM. Besides, the EC50 in data set [4] worked out at 80.2 µM. The selectivity ratio in data set [5] was over 3.
As to `O=C(C1C(=O)N(O)C(=O)c2ccccc21)N1CCCCC1` (stereo unspecified), the IC50 in data set [1] was found to be 8.12 µM; in data set [2] it was 9.1 µM. The CC50 in data set [3] came out at 120 µM. The EC50 in data set [4] is over 120 µM.

Values taken from ChEMBL document CHEMBL3804820, “2-hydroxyisoquinoline-1,3(2H,4H)-diones (HIDs) as human immunodeficiency virus type 1 integrase inhibitors: Influence of the alkylcarboxamide substitution of position 4” (Eur J Med Chem, 2016).
